Results on 37 compounds are retold here after ChEMBL document CHEMBL1153478, “Discovery of imidazo[1,2-a]pyridines as potent MCH1R antagonists” (Bioorg Med Chem Lett, 2009).

pIC50: −log10 of the molar value. Where only a bound is given, the exact number is not on record here.

For data set [1], the target named is T1, Melanin-concentrating hormone receptor 1 (Homo sapiens, UniProt Q99705). Put plainly: Displacement of [125I]MCH from human MCH1 receptor. The procedure, abridged:
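Competition binding on membranes from CHO cells expressing human MCH1R, with [125I]-MCH as radioligand displaced by test compounds; IC50 reported as the mean of 2 experiments.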
In general terms: In a radioligand displacement assay an active substance lowers the binding of a labelled ligand.

Data set [2] is described as follows: Plasma concentration in Sprague-Dawley rat at 10 mg/kg, po after 2 hrs. In kind it is ADME, organism-based. Further details: dose 10 mg/kg, route oral. The procedure, abridged: (§1)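 Single oral dose of 10 mg/kg given to SD rats. Plasma (µM) and brain (nmol/g) levels were measured 2 h after dosing. Values are means of 3 experiments.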
In data set [3] the test system is Brain. Put plainly: Drug level in Sprague-Dawley rat brain at 10 mg/kg, po after 2 hrs. In kind it is ADME, organism-based. Further details: dose 10 mg/kg, route oral. The note with it: in vivo. In a few lines:
as §1

In data set [4] the target is T1, Melanin-concentrating hormone receptor 1. The data set is described as follows: Antagonist activity at human MCH1 receptor expressed in CHO cells assessed as inhibition of MCH-induced intracellular calcium level by FLIPR assay. In kind it is functional, cell-based. On the technique in general: Calcium flux is commonly read through the fluorescence of an indicator in the cells.

T1 sequence (Q99705 whole entry): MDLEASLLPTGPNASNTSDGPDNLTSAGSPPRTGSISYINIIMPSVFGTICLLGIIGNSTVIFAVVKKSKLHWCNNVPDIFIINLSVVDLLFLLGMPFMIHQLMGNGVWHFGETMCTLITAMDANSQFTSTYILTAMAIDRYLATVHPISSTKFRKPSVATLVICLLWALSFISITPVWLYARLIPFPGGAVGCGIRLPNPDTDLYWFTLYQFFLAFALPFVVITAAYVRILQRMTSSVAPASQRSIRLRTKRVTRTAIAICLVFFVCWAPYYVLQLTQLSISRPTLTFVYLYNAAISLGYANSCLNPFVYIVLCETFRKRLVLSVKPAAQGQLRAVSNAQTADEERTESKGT

For orientation: pIC50 means −log10 of the IC50, conventionally taken in molar units. Regarding `CC(C)(C)c1cn2cc(NC(=O)c3ccc(-c4ccc(C(F)(F)F)cc4)cc3)ccc2n1`, in data set [1], the negative-log IC50 (pIC50) is 8.15.

For `Cc1c(C2CC2)nc2ccc(NC(=O)c3ccc(-c4cnc(C(F)(F)F)nc4)cc3)cn12`, the negative-log IC50 (pIC50) in data set [1] is 6.80.

`CCc1c(C2CC2)nc2ccc(NC(=O)c3ccc(-c4ccc(C(F)(F)F)cc4)cc3)cn12` showed a negative-log IC50 (pIC50) in data set [1] of 7.70.

In turn, `CC(=O)N(C)Cc1cn2cc(NC(=O)c3ccc(-c4ccc(C(F)(F)F)cc4)cc3)ccc2n1` showed a negative logarithm of the IC50 (pIC50) in data set [1] of 7.46.

Turning to `Cc1c(C2CC2)nc2ccc(NC(=O)c3ccc(-c4ccc(F)nc4)cc3)cn12`, the pIC50 is 8.36 in data set [1] and 7.70 in data set [4]. For the same compound, in data set [2], the concentration at 2 h turned out to be 5 µM. This compound had a Drug uptake in data set [3] of 2.5 nmol/g.

As for `Cc1c(C2CC2)nc2ccc(NC(=O)c3ccc(-c4ccccn4)cc3)cn12`, the pIC50 in data set [4] is 7.59.

In the case of `CC(O)c1c(C2CC2)nc2ccc(NC(=O)c3ccc(-c4ccc(C(F)(F)F)cc4)cc3)cn12` (stereo not given), the pIC50 in data set [1] is 6.48.

As to `CCCc1cn2cc(NC(=O)c3ccc(-c4ccc(C(F)(F)F)cc4)cc3)ccc2n1`, in data set [1], the pIC50 was 7.96.

`CC(O)c1cn2cc(NC(=O)c3ccc(-c4ccc(C(F)(F)F)cc4)cc3)ccc2n1` (stereo not given): the pIC50 in data set [1] was 7.52.

Take `O=C(Nc1ccc2nc(C3CC3)cn2c1)c1ccc(-c2ccc(C(F)(F)F)cn2)cc1`: the negative-log IC50 (pIC50) in data set [1] was 8.09.

`O=C(Nc1ccc2nc(C3CC3)cn2c1)c1ccc(-c2ccccn2)cc1` gave a pIC50 in data set [1] of 6.85.

In turn, `CC(C)c1cn2cc(NC(=O)c3ccc(-c4ccc(C(F)(F)F)cc4)cc3)ccc2n1` gave a pIC50 in data set [1] of 8.27.

`O=C(Nc1ccc2nc(C3CC3)cn2c1)c1ccc(-c2ccc(C(F)(F)F)cc2)cc1` had a pIC50 in data set [1] of 8.25.

Regarding `Cc1cn2cc(NC(=O)c3ccc(-c4ccc(C(F)(F)F)cc4)cc3)ccc2n1`, the pIC50 in data set [1] was 8.34.

As to `Cc1c(C2CC2)nc2ccc(NC(=O)c3ccc(-c4ccc(F)nc4)nc3)cn12`, the figures for the negative-log IC50 (pIC50) in data set [1] and in data set [4] were 7.21 and 6.66, respectively.

With `Cc1c(C2CC2)nc2ccc(NC(=O)c3ncc(-c4ccc(F)cc4)cn3)cn12`, the negative-log IC50 (pIC50) is 8.17 in data set [1] and 7.54 in data set [4].

Take `Cc1c(C2CC2)nc2ccc(NC(=O)c3ccc(-c4ccc(F)cn4)cc3)cn12`: the pIC50 in data set [1] is 8.27; in data set [4] it was 7.05.

For the compound `Cc1c(C2CC2)nc2ccc(NC(=O)c3ccc(-c4ccc(F)nc4)cn3)cn12`, the figures for the pIC50 in data set [1] and in data set [4] were 7.36 and 6.92, respectively.

`CC(C)(O)c1cn2cc(NC(=O)c3ccc(-c4ccc(C(F)(F)F)cc4)cc3)ccc2n1`: the pIC50 in data set [1] was 7.77.

On to `Cc1c(C2CC2)nc2ccc(NC(=O)c3ccc(-c4ccc(F)cc4)cn3)cn12`, for which the negative-log IC50 (pIC50) in data set [4] was 7.23.

On to `O=C(Nc1ccc2nccn2c1)c1ccc(-c2ccc(C(F)(F)F)cc2)cc1`, for which the pIC50 in data set [1] is 6.52.

In data set [1], `CC(=O)c1c(C2CC2)nc2ccc(NC(=O)c3ccc(-c4ccc(C(F)(F)F)cc4)cc3)cn12` gave a pIC50 of 6.49.

Turning to `Cc1c(C2CC2)nc2ccc(NC(=O)c3ccc(-c4ccc(C(F)(F)F)cn4)cc3)cn12`, the negative-log IC50 (pIC50) in data set [1] is 8.46; in data set [4], 6.00. The same compound showed a concentration at 2 h in data set [2] of 1.4 µM. Moreover, the Drug uptake in data set [3] was 1.6 nmol/g.

The compound `O=C(Nc1ccc2nc(C3CC3)c(C3CC3)n2c1)c1ccc(-c2ccc(C(F)(F)F)cc2)cc1` showed a pIC50 in data set [1] of 6.59.

In data set [1], `O=C(Nc1ccc2nc(C3CC3)c(CO)n2c1)c1ccc(-c2ccc(C(F)(F)F)cc2)cc1` gave a pIC50 of 7.96.

As to `Cc1c(C2CC2)nc2ccc(NC(=O)c3ccc(-c4ccc(F)cc4)nc3)cn12`, the pIC50 is 8.40 in data set [1] and 7.03 in data set [4].

In turn, `CCOC(=O)c1cn2cc(NC(=O)c3ccc(-c4ccc(C(F)(F)F)cc4)cc3)ccc2n1` gave a pIC50 in data set [1] of less than 6.00.

Turning to `COc1ccc(-c2ccc(C(=O)Nc3ccc4nc(C5CC5)c(C)n4c3)cc2)nc1`, the negative logarithm of the IC50 (pIC50) in data set [1] is 8.22; in data set [4] it was 6.91.

In data set [1], `O=C(Nc1ccc2nc(CO)cn2c1)c1ccc(-c2ccc(C(F)(F)F)cc2)cc1` showed a pIC50 of 6.89.

With `Cc1c(C2CC2)nc2ccc(NC(=O)c3ncc(-c4ccc(F)nc4)cn3)cn12`, the values for the pIC50 in data set [1] and in data set [4] were 6.99 and 6.79, respectively.

In data set [1], `Cc1c(C2CC2)nc2ccc(NC(=O)c3ccc(-c4ccc(C(F)(F)F)cc4)cc3)cn12` showed a pIC50 of 8.32.

As to `Cc1ccc(-c2ccc(C(=O)Nc3ccc4nc(C5CC5)c(C)n4c3)cc2)nc1`, the values for the pIC50 in data set [1] and in data set [4] were 8.32 and 7.07, respectively.

As for `Cc1c(C2CC2)nc2ccc(NC(=O)c3ccc(-c4ccc(S(C)(=O)=O)cn4)cc3)cn12`, the results for the pIC50 in data set [1] and in data set [4] were 7.32 and 7.03, respectively.

In data set [1], `CN(C)Cc1cn2cc(NC(=O)c3ccc(-c4ccc(C(F)(F)F)cc4)cc3)ccc2n1` showed a negative logarithm of the IC50 (pIC50) of 7.08.

On to `Cc1c(C2CC2)nc2ccc(NC(=O)c3cnc(-c4ccc(F)cc4)cn3)cn12`, for which the values for the pIC50 in data set [1] and in data set [4] were 8.60 and 7.15, respectively.

`Cc1c(C2CC2)nc2ccc(NC(=O)c3ccc(-c4ccc(Cl)cn4)cc3)cn12`: the pIC50 is 8.66 in data set [1] and 7.00 in data set [4].

On to `Cc1c(C2CC2)nc2ccc(NC(=O)c3ccc(-c4ccc(C(F)(F)F)nc4)cc3)cn12`, for which the results for the negative-log IC50 (pIC50) in data set [1] and in data set [4] were 8.40 and 6.96, respectively.
